Most compounds without a hit are left out; they make up all but 9.6% or so of the library.
HCT116 bCat-KO – beta-catenin-lacking colon tumor cell growth suppression; viability, % at 10 µM; 1.5% of 140,000 active; HCT116 beta-catenin knockout viability, CellTiter-Glo, 60 h; active compounds read low;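 active = viability at or under a set limit, the compound median less 4 SD, cut at about 6% in these data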;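 also: 0% = Hyamine 1622 control at 20 µM and 100% = untreated cell control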
PMI act hi M6P – PMI (human) activation, high substrate; P34949; coupled PMI enzyme assay, resazurin fluorescence, 20 min; active compounds read high; 1 = untreated enzyme, 0 = substrate-free blank; activation factor at 20 µM; 0.34% of 190,000 active; AID 1216;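 active = activation factor of 2 or more at 20 µM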
Target sequence (P34949 whole entry, looked up): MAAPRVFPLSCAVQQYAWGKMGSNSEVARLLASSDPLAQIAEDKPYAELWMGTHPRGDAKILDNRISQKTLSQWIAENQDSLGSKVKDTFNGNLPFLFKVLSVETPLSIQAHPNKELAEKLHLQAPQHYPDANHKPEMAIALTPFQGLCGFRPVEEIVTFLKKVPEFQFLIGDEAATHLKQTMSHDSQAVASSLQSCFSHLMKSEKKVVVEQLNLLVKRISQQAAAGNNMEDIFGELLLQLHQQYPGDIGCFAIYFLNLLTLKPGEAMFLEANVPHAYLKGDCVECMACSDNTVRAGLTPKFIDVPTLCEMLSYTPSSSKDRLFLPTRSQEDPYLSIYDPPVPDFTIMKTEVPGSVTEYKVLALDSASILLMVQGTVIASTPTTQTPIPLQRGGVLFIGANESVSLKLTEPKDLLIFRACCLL
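Material: human phosphomannose isomerase with PGI, G6PDH, diaphorase coupling enzymes. Quantity: 15 ng/mL PMI. Medium: HEPES pH 7.4 buffer with MgCl2 and Tween-20. Reagent: Near-saturating mannose-6-phosphate, 1.0 mM. Compound: 20 µM single dose. Times: enzyme reaction with compound 20 min at room temperature. Detection: resorufin fluorescence at Ex 544/Em 590 nm.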
Lmaj promast – reduces viability of Leishmania major promastigotes; resazurin fluorescence viability; inhibition, % at 10 µM; 9% of 200,000 active; in the data active = inhibition above about 50%;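 also: promastigotes grown with compound for 44 hours at 28 °C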
PTEN del growth – PTEN-deleted cell growth suppression | viability, % at 10 µM | HCT116 PTEN-null viability, CellTiter-Glo, 60 h; active compounds read low | 1.2% of 140,000 active | AID 827;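 active = viability at or below a set limit, 4 SD under the median of all tested compounds, cut at about 3.7% in these data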;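 also: PTEN knockout HCT116 line with beta catenin targeted HCT116 as companion control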
PMI act – phosphomannose isomerase (human) activation; P34949; purified human PMI, coupled resazurin fluorescence, 20 min; active compounds read high; 1 = vehicle control, 0 substrate-free wells; activation factor at 20 µM; 0.005% of 190,000 active; AID 1214;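 active = activation factor of 2 or more at 20 µM, relative to plate controls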
Starred values were filed as active, the others as inactive.

What do the screens show for `COC(=O)c1ccc(C2NC(=S)N(c3ccccc3)C(C)=C2C(=O)Nc2ccccc2OC)cc1` (configuration not stated)?
HCT116 bCat-KO: 90; PMI act hi M6P: 1; Lmaj promast: 72*; PTEN del growth: 83; PMI act: 1

Results for Cc1cccc(C)c1NC(=S)N(CCCN1CCN(C)CC1)Cc1cccs1 ?
PMI act hi M6P: 1; Lmaj promast: 3; PMI act: 1

How did OC(COCc1cccs1)CN1CCN(c2cccc(Cl)c2)CC1 (configuration not stated) do in these assays?
HCT116 bCat-KO: 83; PMI act hi M6P: 1.1; Lmaj promast: 99*; PTEN del growth: 88; PMI act: 1.1

Results for N#Cc1c2c(c(Nc3ccc(O)cc3)n3c1nc1ccccc13)CCC2 ?
HCT116 bCat-KO: 50; PMI act hi M6P: 0.9; Lmaj promast: -6; PTEN del growth: 49; PMI act: 0.9

How did CC(C)c1ccc2oc(-c3ccc(NC(=O)c4ncn[nH]4)cc3)nc2c1 do in these assays?
HCT116 bCat-KO: 67; PMI act hi M6P: 1; Lmaj promast: -4; PTEN del growth: 74; PMI act: 1

What do the screens show for `O=C(NN1C(=O)c2ccccc2NC1c1ccccn1)c1ccccc1` (configuration not stated)?
HCT116 bCat-KO: 86; PMI act hi M6P: 0.9; Lmaj promast: 41; PTEN del growth: 94; PMI act: 0.9

How did C/C(=N\Nc1cc(-c2ccccc2)nc(-c2ccccc2)n1)c1ccc(O)c(C)c1 do in these assays?
HCT116 bCat-KO: 11; PMI act hi M6P: 0.9; Lmaj promast: 13; PTEN del growth: 2.0*; PMI act: 0.8

How did Cc1ccc(/C=C2/NC(=O)N(Cc3ccccc3)C2=O)s1 do in these assays?
HCT116 bCat-KO: 99; PMI act hi M6P: 1; Lmaj promast: 73*; PTEN del growth: 90; PMI act: 1

Results for CCOc1ccccc1N(C(=O)c1snc(C(N)=O)c1N)C(C(=O)NC1CCCC1)c1ccco1 (configuration not stated) ?
HCT116 bCat-KO: 80; PMI act hi M6P: 1; Lmaj promast: 76*; PTEN del growth: 77; PMI act: 1

Results for COc1ccc(/C=N\NC(=O)c2ccc(=O)[nH]n2)cc1O ?
HCT116 bCat-KO: 87; PMI act hi M6P: 0.9; Lmaj promast: -7; PTEN del growth: 91; PMI act: 0.9

How did O=C(COC(=O)Cc1ccc(Cl)cc1Cl)Nc1ccc(OC(F)F)cc1 do in these assays?
HCT116 bCat-KO: 101; PMI act hi M6P: 0.8; Lmaj promast: 70*; PTEN del growth: 95; PMI act: 0.8

How did COc1ccc(N2CCN(C(=O)c3ccc4ccccc4n3)CC2)cc1 do in these assays?
PMI act hi M6P: 1; Lmaj promast: 8; PMI act: 0.9

What do the screens show for `O=C(NCCN1CCOCC1)c1cc2cc(Cl)cc(Cl)c2oc1=O`?
Lmaj promast: -8

What do the screens show for `COc1ccc(C(CC(=O)c2ccccc2)CC(=O)c2ccccc2)cc1OC`?
PMI act hi M6P: 1; Lmaj promast: 51*; PMI act: 0.9

Results for CCC(C)[C@H](NC(=O)NC(C)C)C(=O)O (some centres not stated) ?
HCT116 bCat-KO: 99; PMI act hi M6P: 1.1; Lmaj promast: -8; PTEN del growth: 94; PMI act: 1.1

Results for CCCCN(C)CCC(=O)Nc1ccc(C)cc1 ?
HCT116 bCat-KO: 92; PMI act hi M6P: 1.1; Lmaj promast: 90*; PTEN del growth: 93; PMI act: 1.2

What do the screens show for `O=C(O)c1ccc(/C=C2\SC(=Nc3ccccc3)N(c3ccccc3)C2=O)cc1`?
PMI act hi M6P: 1.1; Lmaj promast: 3; PMI act: 1.1

What do the screens show for `Cc1ccnc(NC(=O)c2cc([N+](=O)[O-])cc([N+](=O)[O-])c2)c1`?
PMI act hi M6P: 1.1; Lmaj promast: 67*; PMI act: 1.2

Results for CCCCCC(=O)Nc1nc(C)c(-c2csc(Nc3ccccc3OC)n2)s1 ?
HCT116 bCat-KO: 72; PMI act hi M6P: 0.7; Lmaj promast: 73*; PTEN del growth: 61; PMI act: 0.8

What do the screens show for `COc1ccc(C(=O)N2CCC(=O)N(C(CO)Cc3ccccc3)CC2)cc1` (configuration not stated)?
HCT116 bCat-KO: 92; PMI act hi M6P: 1.1; Lmaj promast: -3; PTEN del growth: 98; PMI act: 1

How did CCCOc1ccc(OCCNC2CCCC2)cc1 do in these assays?
HCT116 bCat-KO: 82; PMI act hi M6P: 0.9; Lmaj promast: 94*; PTEN del growth: 82; PMI act: 0.9

What do the screens show for `CC(C)CNC(=O)c1ccccc1SCC(=O)NC12CC3CC(CC(C3)C1)C2`?
HCT116 bCat-KO: 71; PMI act hi M6P: 1; Lmaj promast: 20; PTEN del growth: 77; PMI act: 1

Results for CSc1ccc(/C=C(/NC(=O)c2ccc(C)cc2)C(=O)Nc2cccc(C)c2)cc1 ?
HCT116 bCat-KO: 96; PMI act hi M6P: 1; Lmaj promast: 63*; PTEN del growth: 89; PMI act: 0.9

Results for O=C1CCC2S/C(=C/Nc3ccc(C(F)(F)F)cc3)C(=O)N12 (configuration not stated) ?
PMI act hi M6P: 0.9; Lmaj promast: -4; PMI act: 0.9

Results for CCOc1ccccc1OCCOCCOc1c(Cl)cccc1Cl ?
HCT116 bCat-KO: 87; PMI act hi M6P: 1; Lmaj promast: 34; PTEN del growth: 92; PMI act: 0.9

How did CNC(=S)N/N=C/C1=CCC2CC1C2(C)C (configuration not stated) do in these assays?
HCT116 bCat-KO: 83; PMI act hi M6P: 1; Lmaj promast: 97*; PTEN del growth: 84; PMI act: 1

What do the screens show for `CCc1ccc(-c2ccc(SCC(=O)NCC3CCCO3)nn2)cc1` (configuration not stated)?
PMI act hi M6P: 1; Lmaj promast: -3; PMI act: 1

How did O=C(Cc1ccccc1)Nc1ccc(N2CCOCC2)cc1N1CCOCC1 do in these assays?
HCT116 bCat-KO: 94; PMI act hi M6P: 0.9; Lmaj promast: -4; PTEN del growth: 96; PMI act: 0.9

How did Cc1cc(C)c(S(=O)(=O)c2ccccc2C)c(OCC(C)(C)C)n1 do in these assays?
HCT116 bCat-KO: 65; PMI act hi M6P: 0.8; Lmaj promast: 96*; PTEN del growth: 71; PMI act: 0.8

Results for Cc1ccc(/C=C2\C(=O)ON=C2c2ccccc2)o1 ?
PMI act hi M6P: 0.9; Lmaj promast: 0; PMI act: 0.9

Results for c1ccc2c(c1)OCCOCCOCCOCCOCCOc1ccccc1OCCOCCOCCO2 ?
HCT116 bCat-KO: 31; PMI act hi M6P: 1.1; Lmaj promast: 100*; PTEN del growth: 30; PMI act: 1.1

Source: PubChem BioAssay (several laboratories)
